This is a sample that favours compounds with a hit; in the whole collection about 1.7% have one here.
PLCb3 inh – inhibitors of human phospholipase C beta3; inhibition, % at 12.2 µM; Purified PLC-beta3, fluorogenic substrate, fluorescence; 370,000 compounds, 0.18% hits; AID 720704; Q01970; in the data active means inhibition above about 11%;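 further: 0% = median of compound wells on plate and 100% = full blocker control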
PLCg1 inh – inhibitors of human phospholipase C gamma1; purified PLC-gamma1, fluorogenic substrate, fluorescence; inhibition, % at 12.2 µM; 370,000 compounds, 0.84% hits; AID 720700
Rpn11 block – blocks the human proteasome subunit Rpn11. O00487. inhibition, % at 20 µM. 360,000 compounds, 0.59% hits. AID 588493. human 26S proteasome, Ub4-pepOG fluorescence polarization; 20S core pre-blocked with epoxomicin;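 active means inhibition at 20 µM, scaled to each plate's controls, above about 33%, limit read from the data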
UCH37 DUB inh – human UCH37 deubiquitinating enzyme inhibition; Q9Y5K5; purified proteasome/UCH37, Ub-AMC cleavage fluorescence; inhibition, % (test concentration not listed); 330,000 compounds, 0.33% hits;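 active means mean inhibition over replicate wells above about 20%, limit read from the data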;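 further: 0% = compound-free wells with enzyme and 100% = wells lacking proteasome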
Target sequence (Q9Y5K5 whole entry, looked up): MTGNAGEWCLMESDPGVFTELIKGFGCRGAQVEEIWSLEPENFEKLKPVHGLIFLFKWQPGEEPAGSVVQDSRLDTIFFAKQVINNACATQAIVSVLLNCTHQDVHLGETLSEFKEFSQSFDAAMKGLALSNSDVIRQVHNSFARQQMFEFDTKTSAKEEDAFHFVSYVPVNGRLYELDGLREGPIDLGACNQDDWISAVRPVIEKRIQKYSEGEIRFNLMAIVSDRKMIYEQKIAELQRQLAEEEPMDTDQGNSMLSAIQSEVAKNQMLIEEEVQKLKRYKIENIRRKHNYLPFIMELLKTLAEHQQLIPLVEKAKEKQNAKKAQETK
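system = Proteasome-associated human UCH37 deubiquitinase | amount = 0.15 nM proteasome as dispensed | medium = pH 7.4 Tris-HCl (50 mM) with ovalbumin, ATP-MgCl2, DTT | incubation = 30 min preincubation with enzyme, 25 min cleavage at room temperature | detection = AMC fluorescence 355/460 nm | read-out basis = percent inhibition | controls = no-proteasome and no-compound wells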
PLCg1 ctr – PLC-gamma1 inhibition, counter-screen for PLC-beta3 hits. shares compounds with PLCg1 inh. purified PLC-gamma1, fluorogenic substrate, fluorescence. inhibition, % at 12.3 µM. 3,300 compounds, 3.1% hits
PLCbeta3 conf – confirmation of human PLC-beta3 inhibitors; shares compounds with PLCg1 inh; purified PLC-beta3, fluorogenic substrate fluorescence; inhibition, % at 12.3 µM; 3,300 compounds, 1% hits; AID 743261; in the data active means inhibition above about 11%
* = called active by the depositor. Unless noted, no stated cut-off is given here; in the data, active means inhibition above about 9.5%; inactive means the rest.

What do the screens show for `CCn1c(SCc2ccc(F)cc2)nc2ccccc2c1=O`?
PLCb3 inh: -1; PLCg1 inh: 11*; Rpn11 block: -6; UCH37 DUB inh: 2; PLCg1 ctr: -4; PLCbeta3 conf: -6

What do the screens show for `COc1cc(CN2CCC(C)CC2)ccc1OCc1ccccc1`?
PLCb3 inh: -2; PLCg1 inh: 15*; Rpn11 block: 2; UCH37 DUB inh: 1; PLCg1 ctr: 5; PLCbeta3 conf: 4

How did Cc1c(-c2ccccc2)nc2ccccc2c1C(=O)NCc1cccs1 do in these assays?
PLCb3 inh: 14*; PLCg1 inh: 4; Rpn11 block: 7; UCH37 DUB inh: 2; PLCg1 ctr: -3; PLCbeta3 conf: -2

Results for O=C(CNC(=O)OCc1ccccc1)NC1CCCCCCC1 ?
PLCb3 inh: 7; PLCg1 inh: 10*; Rpn11 block: -6; UCH37 DUB inh: -3; PLCg1 ctr: -1; PLCbeta3 conf: 2

What do the screens show for `CC(=NNC(=S)NCc1ccccc1)c1ccc(Cl)s1`?
UCH37 DUB inh: 5

How did COc1ccc(C(=O)NCC2CCCN2S(=O)(=O)c2ccccc2)cc1OC (stereo not drawn) do in these assays?
PLCb3 inh: -2; PLCg1 inh: 9.5*; Rpn11 block: -4; PLCg1 ctr: -3; PLCbeta3 conf: 0

How did COc1ccc(NC(=O)Cn2nnc(C(=O)NCc3ccc(C)cc3)c2N)cc1Cl do in these assays?
PLCb3 inh: -6; PLCg1 inh: 13*; Rpn11 block: 1; UCH37 DUB inh: 4; PLCg1 ctr: -2; PLCbeta3 conf: -2

Results for O=C(COc1ccc(C=NNC(=O)C(=O)N2CCCCC2)cc1)Nc1ccccc1Cl ?
UCH37 DUB inh: 1

What do the screens show for `CCCCn1c(NC(=O)c2ccco2)c(S(=O)(=O)c2ccc(C)cc2)c2nc3ccccc3nc21`?
PLCb3 inh: -492; PLCg1 inh: -369; UCH37 DUB inh: -206

How did CC(C)(C)c1cc(C(=O)NNC(=O)Nc2ccccc2)n(Cc2ccccc2)n1 do in these assays?
PLCb3 inh: 11; PLCg1 inh: 12*; Rpn11 block: 2; UCH37 DUB inh: 6; PLCg1 ctr: 17*; PLCbeta3 conf: 18*

Results for C=CCn1c(COc2ccc(CC)cc2)nnc1SCC(O)=C(C#N)c1nc2ccccc2[nH]1 ?
UCH37 DUB inh: -19

What do the screens show for `CC(C)(C)C(=O)Cn1c[n+](N)cn1`?
PLCb3 inh: 3; PLCg1 inh: 10*; Rpn11 block: 3; UCH37 DUB inh: 0; PLCg1 ctr: -5; PLCbeta3 conf: -1

What do the screens show for `COc1cc(Cl)ccc1NC(=S)N(CCN1CCOCC1)C1CCN(C(C)=O)CC1`?
PLCb3 inh: 10; PLCg1 inh: 11*; Rpn11 block: 1; UCH37 DUB inh: 5; PLCg1 ctr: -7; PLCbeta3 conf: -9

What do the screens show for `O=C(CC=NOCc1c(Cl)cccc1Cl)c1ccccc1`?
UCH37 DUB inh: 7

Results for COc1cc(/C=C2\C(=O)N(c3ccccc3)N=C2C)ccc1Oc1ccc([N+](=O)[O-])cc1[N+](=O)[O-] ?
PLCb3 inh: 4; PLCg1 inh: 10*; Rpn11 block: -1; UCH37 DUB inh: 6; PLCg1 ctr: 2; PLCbeta3 conf: -1

How did O=C(NCc1cccnc1)Nc1ccc(Cl)c(Cl)c1 do in these assays?
PLCb3 inh: -2; PLCg1 inh: 9.6*; Rpn11 block: 2; UCH37 DUB inh: 7; PLCg1 ctr: -5; PLCbeta3 conf: -1

What do the screens show for `COc1ccc(C=NNC(=O)CN(c2ccc(OC)cc2)S(=O)(=O)c2ccccc2)cc1`?
UCH37 DUB inh: 4

What do the screens show for `CCCn1c(NN=C(C)/C=C/c2ccccc2)nc2c1c(=O)[nH]c(=O)n2C`?
UCH37 DUB inh: -16

What do the screens show for `CC(=O)Nc1ccc(C2=NN(Cc3nnc(-c4ccccc4)o3)C(=O)SC2)cc1`?
PLCb3 inh: 9; PLCg1 inh: 11*; Rpn11 block: 12; PLCg1 ctr: -3; PLCbeta3 conf: -3
